From ChEMBL document CHEMBL1128707, “Novel thiazole based heterocycles as inhibitors of LFA-1/ICAM-1 mediated cell adhesion” (J Med Chem, 1995)

Experiments:
[1] = target: Intercellular adhesion molecule (ICAM-1), Integrin alpha-L/beta-2 (Homo sapiens) (UniProt P20701+P05362+P05107); assay: Inhibition of HL-60 cell adhesion mediated by interaction of LFA-1 and ICAM-1; format: functional, cell-based; parameters: concentration or dose not given beside the values; conditions: concentration not given here
Procedure, shortened: (§1)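 HL60 cells (LFA-1 positive, Mac-1 negative by FACS) were fluorochrome-labeled and added to immunoaffinity-purified recombinant soluble ICAM-1 immobilized on plastic. Incubation was 40 min at 37 °C, and nonadherent cells were washed off. Adherence was read on a fluorescence concentration analyzer. Values are IC50 (μM) or % inhibition at 10 μM, each from one assay run in five replicates.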

[2] = target: T1, Intercellular adhesion molecule (ICAM-1), Integrin alpha-L/beta-2 (Homo sapiens, UniProt P05107+P05362+P20701); assay: Inhibition of HL-60 cell adhesion to purified ICAM-1 by LFA-1; format: functional, cell-based; procedure, shortened: as §1
HL-60 [3] = assay: The concentration of compound required to inhibit 50% interaction (IC50 ) was measured on LFA-1/ICAM-1 mediated cells using cell/cell adherence assay on the HL60/U937 test system; format: functional, cell-based; conditions: Homo sapiens
Integrin alpha-M/beta-2 = Integrin alpha-M/beta-2 (Homo sapiens, UniProt P05107+P11215); assay: Inhibition of neutrophil cell Mac-1 mediated adhesion to purified ICAM-1, no effect up to 20 […]; format: functional, cell-based
[4] = target: T1, Intercellular adhesion molecule (ICAM-1), Integrin alpha-L/beta-2; assay: Inhibition of LFA-1 mediated HL60 cell adhesion to ICAM-1; format: cell-based, HL-60; procedure, shortened: as §1
[5] = The inhibitory activity was measured on VLA-4/VCAM-1 mediated cells using cell/cell adherence assay on the Ramos/IL-1beta HUVEC test system; no effect up to 20 pM; format: functional, cell-based; conditions: in the assay text read “20 µM” for “20 pM”
Procedure, shortened: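 Cell/cell adhesion used VLA-4-expressing Ramos B lymphoblastoid cells and HUVEC stimulated overnight with IL-1β to express VCAM-1. Adherence was quantified by fluorescence.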

HL-60 [6] = assay: The inhibitory activity was measured on sLex/E-selectin mediated cells using cell/cell adherence assay on the HL60/IL-1beta HUVEC test system; no effect up to 20 µM; conditions: Homo sapiens

T1 sequence (P20701 whole entry): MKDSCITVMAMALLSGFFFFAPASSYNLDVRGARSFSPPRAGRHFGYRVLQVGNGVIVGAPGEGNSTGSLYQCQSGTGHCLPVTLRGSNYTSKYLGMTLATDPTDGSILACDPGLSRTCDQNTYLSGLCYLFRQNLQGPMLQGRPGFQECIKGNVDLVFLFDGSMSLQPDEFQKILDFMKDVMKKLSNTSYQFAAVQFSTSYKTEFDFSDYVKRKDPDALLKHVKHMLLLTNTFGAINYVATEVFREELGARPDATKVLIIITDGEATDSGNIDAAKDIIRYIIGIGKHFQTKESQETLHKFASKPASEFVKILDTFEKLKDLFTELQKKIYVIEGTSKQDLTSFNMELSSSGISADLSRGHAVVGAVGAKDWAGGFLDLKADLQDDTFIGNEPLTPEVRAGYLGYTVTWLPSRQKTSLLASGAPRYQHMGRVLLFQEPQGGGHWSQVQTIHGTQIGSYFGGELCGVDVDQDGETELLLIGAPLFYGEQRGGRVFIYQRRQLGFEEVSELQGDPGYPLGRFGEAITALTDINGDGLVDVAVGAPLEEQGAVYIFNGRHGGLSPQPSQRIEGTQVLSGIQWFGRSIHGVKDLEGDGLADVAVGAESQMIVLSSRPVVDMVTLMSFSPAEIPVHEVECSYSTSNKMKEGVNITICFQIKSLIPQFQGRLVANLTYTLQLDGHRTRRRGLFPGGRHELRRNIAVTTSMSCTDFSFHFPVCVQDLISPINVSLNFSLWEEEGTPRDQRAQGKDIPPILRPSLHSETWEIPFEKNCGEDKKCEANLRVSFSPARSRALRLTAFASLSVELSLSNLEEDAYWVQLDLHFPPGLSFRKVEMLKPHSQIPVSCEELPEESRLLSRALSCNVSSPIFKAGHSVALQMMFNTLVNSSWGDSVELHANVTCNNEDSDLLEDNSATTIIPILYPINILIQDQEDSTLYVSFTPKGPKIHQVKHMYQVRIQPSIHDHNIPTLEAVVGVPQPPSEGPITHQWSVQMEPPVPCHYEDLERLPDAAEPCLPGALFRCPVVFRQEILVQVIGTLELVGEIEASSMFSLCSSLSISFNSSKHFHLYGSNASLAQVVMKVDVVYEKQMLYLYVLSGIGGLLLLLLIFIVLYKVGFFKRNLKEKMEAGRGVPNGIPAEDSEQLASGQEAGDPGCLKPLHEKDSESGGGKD
T1 sequence (P05362 whole entry): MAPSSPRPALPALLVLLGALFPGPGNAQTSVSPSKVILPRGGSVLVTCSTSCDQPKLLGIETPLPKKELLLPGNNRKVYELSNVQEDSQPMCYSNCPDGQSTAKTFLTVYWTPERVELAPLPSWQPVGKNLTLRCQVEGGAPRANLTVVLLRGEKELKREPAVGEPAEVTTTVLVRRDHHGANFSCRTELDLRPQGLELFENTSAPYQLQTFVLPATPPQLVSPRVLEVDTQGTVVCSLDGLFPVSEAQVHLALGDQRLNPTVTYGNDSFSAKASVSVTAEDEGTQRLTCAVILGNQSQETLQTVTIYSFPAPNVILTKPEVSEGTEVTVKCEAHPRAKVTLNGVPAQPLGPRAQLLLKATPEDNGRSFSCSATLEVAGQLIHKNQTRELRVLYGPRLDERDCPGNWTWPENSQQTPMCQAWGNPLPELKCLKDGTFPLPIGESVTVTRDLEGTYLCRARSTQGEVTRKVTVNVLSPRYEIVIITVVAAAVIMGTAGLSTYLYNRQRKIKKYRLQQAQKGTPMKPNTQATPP
T1 sequence (P05107 whole entry): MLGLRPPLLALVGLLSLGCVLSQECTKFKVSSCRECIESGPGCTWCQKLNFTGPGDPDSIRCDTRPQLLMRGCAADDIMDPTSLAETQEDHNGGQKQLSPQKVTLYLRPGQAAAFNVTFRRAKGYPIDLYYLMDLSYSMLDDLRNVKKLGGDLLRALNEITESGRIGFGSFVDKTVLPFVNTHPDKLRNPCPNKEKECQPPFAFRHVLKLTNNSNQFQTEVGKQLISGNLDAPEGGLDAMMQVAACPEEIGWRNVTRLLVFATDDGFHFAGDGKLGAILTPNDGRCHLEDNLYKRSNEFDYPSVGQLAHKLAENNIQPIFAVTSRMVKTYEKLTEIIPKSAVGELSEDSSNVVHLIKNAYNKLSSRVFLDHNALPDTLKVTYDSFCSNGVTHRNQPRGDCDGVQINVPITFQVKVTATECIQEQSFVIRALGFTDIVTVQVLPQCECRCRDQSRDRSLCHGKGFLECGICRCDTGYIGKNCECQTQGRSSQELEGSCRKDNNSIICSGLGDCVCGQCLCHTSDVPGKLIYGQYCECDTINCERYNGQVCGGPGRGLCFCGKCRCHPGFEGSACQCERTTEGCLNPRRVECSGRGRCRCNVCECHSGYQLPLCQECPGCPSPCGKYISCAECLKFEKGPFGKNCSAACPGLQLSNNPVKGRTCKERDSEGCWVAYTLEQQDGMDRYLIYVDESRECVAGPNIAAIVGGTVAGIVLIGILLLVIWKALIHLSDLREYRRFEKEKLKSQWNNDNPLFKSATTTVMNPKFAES
Integrin alpha-M/beta-2, sequence (P05107 23-769 limits assumed, other chains not shown): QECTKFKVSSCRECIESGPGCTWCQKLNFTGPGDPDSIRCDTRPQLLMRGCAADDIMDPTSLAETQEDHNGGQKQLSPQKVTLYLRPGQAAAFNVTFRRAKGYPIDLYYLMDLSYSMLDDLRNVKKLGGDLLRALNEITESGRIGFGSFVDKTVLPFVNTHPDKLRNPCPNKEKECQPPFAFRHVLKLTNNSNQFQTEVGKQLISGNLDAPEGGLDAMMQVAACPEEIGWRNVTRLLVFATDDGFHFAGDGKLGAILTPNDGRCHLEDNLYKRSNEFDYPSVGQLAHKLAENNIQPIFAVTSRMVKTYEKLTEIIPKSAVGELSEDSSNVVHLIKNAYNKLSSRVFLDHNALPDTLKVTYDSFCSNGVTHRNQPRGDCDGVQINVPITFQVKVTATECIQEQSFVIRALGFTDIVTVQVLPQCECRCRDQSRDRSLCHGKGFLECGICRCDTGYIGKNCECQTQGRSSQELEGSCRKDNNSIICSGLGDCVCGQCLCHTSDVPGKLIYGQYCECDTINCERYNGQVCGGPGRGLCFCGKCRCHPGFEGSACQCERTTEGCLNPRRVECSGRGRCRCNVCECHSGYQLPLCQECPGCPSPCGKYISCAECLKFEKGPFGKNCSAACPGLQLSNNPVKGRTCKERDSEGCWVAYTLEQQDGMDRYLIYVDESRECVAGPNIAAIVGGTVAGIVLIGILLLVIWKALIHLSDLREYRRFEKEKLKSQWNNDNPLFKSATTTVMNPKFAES

inhibition [1] | Compound | also measured
51% | Cc1c(C(=O)NCCCCO)cnn1-c1nc(-c2cccc(C(F)(F)F)c2)cs1 | 
5% | O=C(NCCCO)c1cnn(-c2nc(-c3cccc(C(F)(F)F)c3)cs2)c1C(F)(F)F | 
26% | CCCc1c(C(=O)NCCCO)cnn1-c1nc(-c2cccc(C(F)(F)F)c2)cs1 | 
0% | Cc1c(C(=O)NCCCCCO)cnn1-c1nc(-c2cccc(C(F)(F)F)c2)cs1 | 

More lines, now with the values behind:

Compound | inhibition [1] | also measured
CCc1c(C(=O)NCCCO)cnn1-c1nc(-c2cccc(C(F)(F)F)c2)cs1 |  | IC50 [2]: 3 µM
CCc1c(C(=O)NCCCN2CCCC2=O)cnn1-c1nc(-c2cccc(C(F)(F)F)c2)cs1 | 10% | 
COCCCNC(=O)c1cnn(-c2nc(-c3cccc(C(F)(F)F)c3)cs2)c1C | 48% | 
Cc1c(C(=O)NCCCO)cnn1-c1nc(-c2ccccc2)cs1 | 5% | 
CCc1c(C(=O)NCCCn2ccnc2)cnn1-c1nc(-c2cccc(C(F)(F)F)c2)cs1 | 34% | 
Cc1c(C(=O)NCCCO)cnn1-c1nc(-c2cccc(C(F)(F)F)c2)cs1 |  | IC50 (HL-60 [3]): 5 µM; IC50 [2]: 5 µM; IC50 (Integrin alpha-M/beta-2): No effect; IC50 [4]: 5 µM; IC50 [5]: No effect; IC50 (HL-60 [6]): No effect
CCOC(=O)CCCNC(=O)c1cnn(-c2nc(-c3cccc(C(F)(F)F)c3)cs2)c1C | 0% | 
Cc1c(C(=O)OCCCO)cnn1-c1nc(-c2cccc(C(F)(F)F)c2)cs1 | 25% | 
Cc1c(C(=O)NCCCO)cnn1-c1nc(-c2cccc(Cl)c2)cs1 | 20% | 
Cc1ccc(-c2csc(-n3ncc(C(=O)NCCCO)c3C)n2)cc1 | 7% | 
COc1cc(-c2csc(-n3ncc(C(=O)NCCCO)c3C)n2)cc(OC)c1OC | 0% | 
